Screening data (PubChem BioAssay)
Beta2AR agonist – human beta-2 adrenergic receptor agonism by FAP; P07550; Am2.2-beta2AR cells, FAP receptor internalization, flow cytometry; response, % (test concentration not listed); 340,000 compounds, 0.43% hits;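 active = response above a set limit, near 3 SD of response in nonfluorescent compounds, cut at about 42% in these data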
MC4R antagonist – human MC4R antagonism in cAMP assay; P32245; MC4R-expressing cells, MTII-stimulated cAMP, LANCE TR-FRET; inhibition, % at 6.5 µM; 360,000 compounds, 0.48% hits; AID 540295;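 active = inhibition above its plate's cutoff, the mean of tested wells on that plate plus 3 SD, cut at about 29% in these data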;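 also: 0% = Melanotan II alone and 100% = Melanotan II plus saturating MCL0020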
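Material: human MC4R-expressing U2OS cells. Probe or stimulus: Melanotan II challenge. Dosing: 6.5 µM single dose. Times: 30-min compound, 1-h challenge, 1-h detection, room temperature. Technique: TR-FRET with Eu-cAMP and labeled anti-cAMP, 671 nm. Replication: singlicate.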
MC4R ag barr – agonists of human melanocortin 4 receptor (MC4R) beta-arrestin. P32245. U2OS MC4R beta-arrestin complementation, luminescence; percent of melanotan II response, DMSO zero. activation, % at 8.9 µM. 360,000 compounds, 0.98% hits;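 active = activation above a per-plate cutoff, the mean activation of sample wells on that plate plus 3 SD, cut at about 8% in these data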
PfGluPho inh – PfG6PD (Plasmodium falciparum) enzyme inhibition; PfGluPho enzyme, NADPH resazurin-diaphorase fluorescence; inhibition, % at 20 µM; 350,000 compounds, 0.78% hits;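 active = inhibition reaching at least a set limit at 20 µM in the primary screen, cut at about 59% in these data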;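 also: 0% = DMSO wells with substrate and 100% = DMSO wells lacking glucose-6-phosphate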
ABHD5 PLIN5 PPI – inhibitors of human ABHD5-perilipin-5 interaction; Q00G26+Q8WTS1; Split G. princeps luciferase complementation, luminescence, 4 h; inhibition, % at 4 µM; 360,000 compounds, 0.78% hits; AID 602281;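 active = inhibition above the mean inhibition across every tested compound plus 3 SD, cut at about 22% in these data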;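 also: 0% = DMSO only wells and the 100% control is not disclosed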
Target sequence (Q00G26 whole entry, looked up): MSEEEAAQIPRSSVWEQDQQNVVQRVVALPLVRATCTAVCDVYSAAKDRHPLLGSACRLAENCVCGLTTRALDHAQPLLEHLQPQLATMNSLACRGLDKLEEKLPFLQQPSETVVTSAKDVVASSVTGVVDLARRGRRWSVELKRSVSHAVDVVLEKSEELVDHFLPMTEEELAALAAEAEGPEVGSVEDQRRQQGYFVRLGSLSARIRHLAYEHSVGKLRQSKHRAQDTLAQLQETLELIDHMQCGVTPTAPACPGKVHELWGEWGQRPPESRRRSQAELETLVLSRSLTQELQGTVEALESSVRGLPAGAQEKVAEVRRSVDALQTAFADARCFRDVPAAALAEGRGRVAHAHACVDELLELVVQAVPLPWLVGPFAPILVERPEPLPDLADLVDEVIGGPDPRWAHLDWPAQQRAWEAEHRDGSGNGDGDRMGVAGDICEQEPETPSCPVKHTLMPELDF
Target sequence (Q8WTS1 whole entry, looked up): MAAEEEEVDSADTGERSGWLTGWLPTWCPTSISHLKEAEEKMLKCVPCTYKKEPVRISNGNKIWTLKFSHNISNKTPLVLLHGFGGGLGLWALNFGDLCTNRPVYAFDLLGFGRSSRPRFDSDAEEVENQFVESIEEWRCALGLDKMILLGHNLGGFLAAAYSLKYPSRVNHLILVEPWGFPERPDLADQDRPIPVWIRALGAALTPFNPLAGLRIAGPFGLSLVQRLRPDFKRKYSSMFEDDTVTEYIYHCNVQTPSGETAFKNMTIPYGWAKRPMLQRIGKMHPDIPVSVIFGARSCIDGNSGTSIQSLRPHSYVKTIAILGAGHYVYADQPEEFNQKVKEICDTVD
PfGluPho conf – confirmation of Plasmodium falciparum G6PD inhibitors; shares compounds with PfGluPho inh; recombinant PfGluPho, NADPH-diaphorase-resazurin fluorescence; inhibition, % at 20 µM; 2,400 compounds, 34% hits;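 active = inhibition of at least 50% at 20 µM in any single replicate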;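 also: 0% = DMSO with substrate and 100% = DMSO lacking glucose-6-phosphate substrate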
Diaph ctr 10uM – diaphorase inhibition or oxidation at 10 uM NADPH; shares compounds with PfGluPho inh; 820 compounds, 39% hits; inhibition, % at 20 µM; diaphorase-coupled resazurin reduction, fluorescence, NADPH 10 uM;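 active = average inhibition reaching 50% or more with the compound at 20 µM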;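 also: resorufin red fluorescence formed as diaphorase reduces resazurin using NADPH; 0% = DMSO with enzyme and 100% = DMSO without enzyme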
Diaph ctr 30uM – counter-screen for P. falciparum G6PD inhibitors: diaphorase inhibitors, oxidizers; AID 504863; inhibition, % at 20 µM; 820 compounds, 29% hits; Diaphorase/resazurin coupled assay, resorufin fluorescence, 30 uM NADPH; shares compounds with PfGluPho inh;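 active = inhibition averaging 50% or more, tested at 20 µM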;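 also: 0% = DMSO with enzyme and 100% = DMSO wells lacking diaphorase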
* hit, by the source's call; nt = not tested or not shown. Most compounds without a hit are left out; they make up all but 3% or so of the library.

SMILES | Beta2AR agonist | MC4R antagonist | MC4R ag barr | PfGluPho inh | ABHD5 PLIN5 PPI | PfGluPho conf | others
CCCCS(=O)(=O)/C=C\C1C2C=CC(C2)C1S(=O)(=O)CCCC (centres undefined) | -1.8 | 3.0 | -1.0 | -10.5 | -2.1 | nt
COc1cc(/C=C2/C(=N)N3C(=NC2=O)SN=C3S(C)(=O)=O)ccc1OS(=O)(=O)c1ccc(C)cc1 | -8.3 | 11.9 | -3.0 | 0.2 | -12.8 | nt
c1ccc(C2=Nn3c(nnc3-c3cc(-c4ccccc4)n[nH]3)SC2)cc1 | 12.0 | -8.2 | 0.6 | 59.9* | 4.9 | 10.7
CC[n+]1c(C)sc2c3ccsc3ccc21 | 9.6 | 20.6 | 0.3 | 69.8* | -10.3 | 26.9
CCNC(=O)CN(CCc1ccccc1)S(=O)(=O)c1ccc(OC)cc1 | -0.1 | 6.2 | -2.0 | -5.1 | 1.6 | nt
COc1cc(-c2nnc3n2N=C(c2ccccc2)CS3)cc(OC)c1OC | -5.0 | -37.3 | -3.2 | 97.5* | 2.2 | 60.2* | Diaph ctr 10uM=41.9;Diaph ctr 30uM=47.8
Cc1ccc(-n2ncc3c2CC(C)(C)CC3NC(=O)CCc2ccc(=O)[nH]n2)cc1 (centres undefined) | -2.6 | 4.9 | 0.9 | 9.1 | -4.2 | nt
CN(c1ccc(C(=O)NCCCn2ccnc2)cc1)S(C)(=O)=O | 1.5 | 4.1 | -0.1 | 15.4 | -5.1 | nt
Cc1ccc2cc(CN(CCCN(C)C)C(=O)NCc3ccccc3)c(=O)[nH]c2c1C | -1.0 | -2.7 | -0.2 | -7.2 | 8.8 | nt
CCOc1cc2[nH]c(=S)n(CCOC)c(=O)c2cc1OCC | 6.3 | 13.1 | -1.2 | 10.9 | -2.6 | nt
Cc1ccc(Cl)c(OCC(=O)Nc2sc(C)c(C)c2C#N)c1 | 4.6 | 7.9 | -0.7 | -7.6 | -1.3 | nt
CCCCCCn1c(=O)n2n(c1=O)[C@@H]1CN(S(=O)(=O)c3ccc(C)cc3)C[C@]1(O)[C@@H](OC(=O)NCC1CCCCC1)C2 | nt | 6.7 | 5.5 | 64.7* | -19.9 | -26.1
COc1ccccc1/C=N/NC(=O)c1nnn(-c2nonc2N)c1-c1cccs1 | 2.8 | 9.8 | -1.4 | 92.8* | -5.4 | 55.3* | Diaph ctr 10uM=84.9*;Diaph ctr 30uM=66.5*
COc1cccc(CNCc2ccc(SC)cc2)c1OC | 1.6 | 6.3 | -1.3 | 1.1 | 13.6 | nt
CC1(OC(=O)C2CCCC2)C(=O)C=C2C=C(c3ccsc3)N(C3CC3)C=C2C1=O (centres undefined) | 1.4 | -6.6 | -0.9 | 80.0* | -23.2 | 28.4
Cc1ccc(S(=O)(=O)/N=C2\C=C(Nc3cccc(C(=O)O)c3)C(=O)c3ccccc32)cc1 | 31.5 | -6.7 | -2.4 | 67.4* | 8.4 | 68.6* | Diaph ctr 10uM=88.5*;Diaph ctr 30uM=86.3*
COCCNc1nc(Nc2ccc(C)cc2C)c2sccc2n1 | nt | -11.8 | -3.4 | nt | -0.5 | nt
CC1(C)CN(c2ccccc2)N(C(=O)c2ccc(C#N)cc2)C1=O | 1.9 | 1.8 | -1.7 | 95.0* | -14.2 | 67.9* | Diaph ctr 10uM=1.1;Diaph ctr 30uM=1.0
CCN(CC(=O)Nc1c(F)cccc1F)C(=O)C1CC(=O)N(CCc2ccccc2)C1 (centres undefined) | 1.5 | -4.1 | -1.3 | -5.1 | 8.4 | nt
COCCn1c(SCC(=O)NCC2CCCO2)nc2c([nH]c3ccccc32)c1=O (centres undefined) | -9.2 | 9.3 | -4.3 | -5.2 | 1.7 | nt
CCOC(=O)c1c2c(n(-c3ccc(OC)cc3)c1C)C(=O)C(=O)c1ccccc1-2 | 11.8 | 20.7 | 2.7 | 71.9* | -55.9 | 36.0
COc1cc(C(=O)Nc2cccc(S(=O)(=O)N3CCCC3)c2)cc(OC)c1C | 0.9 | 16.2 | -0.9 | 60.3* | -7.0 | -8.3
CO[C@H]1CC[C@@]2(C)[C@@H](CC[C@@H]3[C@@H]2CC[C@@]2(C)[C@H]3C[C@H](C(=O)O)O[C@]23CCCO3)C1 | 2.5 | 2.4 | -1.0 | -2.3 | -4.3 | nt
N#CC1=C2SCN(c3ccc(F)cc3)CN2C(=O)CC1c1cccc(F)c1 (centres undefined) | 4.2 | 0.7 | -0.7 | 68.8* | -11.6 | 25.2
CC(C)Oc1ccc(C(=O)NC2(C(F)(F)F)NC(=O)N(CCCc3ccccc3)C2=O)cc1 (centres undefined) | 8.6 | 1.6 | 0.1 | 17.7 | -12.7 | nt
SMILES | Beta2AR agonist | MC4R antagonist | MC4R ag barr | PfGluPho inh | ABHD5 PLIN5 PPI | PfGluPho conf | others
O=C(NCCC(F)(F)F)C1Cc2c(-c3ccc(Cl)cc3)ccnc2O1 (centres undefined) | nt | 2.6 | 0.7 | nt | 4.1 | nt
COc1ccc(N=Cc2sc(O)c3ccccc23)cc1 | -83.8 | -4.1 | -1.4 | 69.0* | -21.9 | -8.6
Cc1ccc(-c2c(C(=O)N/N=C/c3sccc3C)nnn2-c2nonc2N)cc1 | -8.6 | -1.1 | -5.2 | 87.6* | -4.4 | 45.3
Cn1c(C(=O)Nc2ccc3c(c2)OCCO3)cc2sccc21 | -4.8 | 3.5 | -0.3 | 65.8* | -0.7 | 18.1
O=C(c1ccccc1)c1ccc(C(=O)N2CCN(c3ccc(O)cc3)CC2)cc1 | -2.9 | 3.8 | -4.0 | 61.0* | 0.1 | 7.2
COc1cc2nc(N(CCCN(C)C)C(=O)c3ccc(S(=O)(=O)N4CCc5ccccc54)cc3)sc2cc1OC | 11.8 | 4.4 | 2.8 | 45.7 | 2.3 | nt
CCOC1=C2[C@H](c3ccccc3)N(S(=O)(=O)c3ccc(C)cc3)C[C@H]2n2c(=O)n(-c3ccccc3)c(=O)n2C1 | nt | nt | nt | nt | -10.4 | nt
CCCCn1c(N)c(N(CC(C)C)C(=O)c2c(-c3ccccc3)noc2C)c(=O)[nH]c1=O | 5.0 | 8.4 | -0.6 | -1.1 | 5.2 | nt
Cc1ccc(NC(=O)c2nc[nH]c2C(=O)NC2CCN(C(=O)OC(C)(C)C)CC2)cc1 | 5.6 | 7.4 | -0.2 | 11.0 | 1.5 | nt
CCOC(=O)C(C)On1c(-c2ccccc2)nc2ccc([N+](=O)[O-])cc21 (centres undefined) | -6.0 | 2.1 | -1.1 | 61.6* | -0.3 | -9.8
Cc1cccc(N2CCN(C(=O)c3cc(S(=O)(=O)N(C)C)ccc3N3CCCC3)CC2)c1C | -2.7 | 14.8 | 0.9 | 2.9 | -2.7 | nt
O=C(Nc1ccccc1)NN(C(=O)CCl)c1ccccc1 | 19.0 | 8.8 | -2.5 | -3.8 | 11.4 | nt
COc1cccc2sc3ccc(C#CC4(O)CCCCC4)cc3c(=O)c12 | 11.8 | 14.3 | -0.6 | 68.1* | -1.5 | 30.3
O=C(NCC(F)(F)F)C1C(=O)Nc2ccccc2C(=O)N1Cc1ccccc1 (centres undefined) | nt | nt | nt | nt | 7.1 | nt
C/C(=N\Nc1ccc(C)c(Cl)c1)c1cccnc1 | -2.6 | 6.4 | 0.8 | 96.0* | 6.2 | 37.3
COc1cc(NC(=O)c2cccc([N+](=O)[O-])c2)ccc1NC(=O)c1cc2ccccc2o1 | -11.8 | -1.1 | 2.0 | -4.3 | -4.9 | nt
COc1ccc(CCCc2nnc(SCC(=O)Nc3cc(C)c(C)cc3Br)o2)cc1 | -2.8 | 2.2 | -3.5 | 2.9 | -10.2 | nt
O=c1c2ccccc2sn1-c1ccc(S(=O)(=O)N2CCCCC2)cc1 | 10.1 | -2.2 | -1.4 | 110.9* | -13.1 | 82.6* | Diaph ctr 10uM=4.9;Diaph ctr 30uM=-13.1
COc1cc(O)c(NC(C)=O)c2nonc12 | 5.4 | 19.1 | 0.8 | 64.1* | -44.3 | 42.9
Nc1ccccc1SCc1csc(-c2ccc(Cl)cc2)n1 | -4.5 | 10.8 | -0.4 | 60.3* | -13.8 | 5.0
COc1cc(NS(=O)(=O)c2cc3[nH]c(=O)c(=O)[nH]c3cc2C)cc(OC)c1OC | -4.5 | -0.2 | -0.4 | 63.1* | -6.7 | 0.1
